This passage reports IC50 and MIC results from ChEMBL document CHEMBL1143138, “Synthesis and antimicrobial activity of beta-lactam-bile acid conjugates linked via triazole” (Bioorg Med Chem Lett, 2008).

In brackets after ≈: the same amount, converted by molar mass.

In general, IC50 refers to the concentration needed to halve the response being measured. A lower IC50 goes with higher potency. What is called MIC is the lowest concentration found to suppress growth.

What all share (type): functional, organism-based
One assay has as its system Candida albicans. Kind of assay: Antimicrobial activity against Candida albicans NCL1 by broth microdilution method. Summed up: (§1)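 Standard NCCLS broth microdilution. Fungal strains were NCL isolates and bacterial strains were NCIM cultures, with DMSO as the negative control. MIC was taken as the concentration giving 90% growth inhibition relative to the growth control, and IC50 as the concentration giving 50% growth inhibition. Values are in µg/mL.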
Background: Dilution methods test growth across graded concentrations, often in twofold steps.

In the next assay the test system is Escherichia coli. As to the kind of experiment: Antimicrobial activity against Escherichia coli NCIM2574 by broth microdilution method. Summed up: as §1
A further assay has as its system Yarrowia lipolytica. Kind of assay: Antimicrobial activity against Yarrowia lipolytica NCL4 by broth microdilution method. Summed up: as §1
The subject of the next assay is Staphylococcus aureus. Kind of assay: Antimicrobial activity against Staphylococcus aureus NCIM2122 by broth microdilution method. The method, boiled down:
as §1

Another assay has as its system Fusarium oxysporum. Kind of assay: Antimicrobial activity against Fusarium oxysporum NCL5 by broth microdilution method. The method, boiled down: as §1
The next assay relates to Cryptococcus neoformans. As to the kind of experiment: Antimicrobial activity against Cryptococcus neoformans NCL2 by broth microdilution method. Summed up:
as §1

The subject of another assay is Benjaminiella poitrasii. Kind of assay: Antimicrobial activity against Benjaminiella poitrasii NCL3 by broth microdilution method. The method, boiled down: as §1

On to `COc1ccc(N2C(=O)C(N=[N+]=[N-])C2c2ccc(Cl)cc2)cc1` (racemic), for which the IC50 in the assay with Candida albicans was 64 µg/mL (≈ 195 µM); in the assay with Escherichia coli, 128 µg/mL (≈ 389 µM); in the assay with Yarrowia lipolytica, over 128 µg/mL; in the assay on Staphylococcus aureus, over 128 µg/mL; in the assay with Fusarium oxysporum, 64 µg/mL (≈ 195 µM); with Cryptococcus neoformans it was 64 µg/mL (≈ 195 µM). Also, in the assay on Benjaminiella poitrasii, the IC50 was over 128 µg/mL. Also, the MIC with Candida albicans, in the assay with Escherichia coli, in the assay on Yarrowia lipolytica, in the assay on Staphylococcus aureus, against Fusarium oxysporum and in the assay with Cryptococcus neoformans was over 128 µg/mL each time. The MIC against Benjaminiella poitrasii is over 128 µg/mL.

In the case of `C[C@@H]1[C@H](O)[C@@H](C)/C=C/C=C/C=C/C=C/C=C/C=C/C=C/[C@H](O[C@@H]2O[C@H](C)[C@@H](O)[C@H](N)[C@@H]2O)C[C@@H]2O[C@](O)(C[C@@H](O)C[C@@H](O)[C@H](O)CC[C@@H](O)C[C@@H](O)CC(=O)O[C@H]1C)C[C@H](O)[C@H]2C(=O)O` (stereo in doubt) [AMPHOTERICIN B], the IC50 with Candida albicans stood at 0.5 µg/mL (≈ 0.541 µM); with Yarrowia lipolytica, 8 µg/mL (≈ 8.66 µM); in the assay with Fusarium oxysporum, 8 µg/mL (≈ 8.66 µM); in the assay with Cryptococcus neoformans, 8 µg/mL (≈ 8.66 µM); in the assay on Benjaminiella poitrasii, 8 µg/mL (≈ 8.66 µM). Also, the MIC in the assay with Candida albicans came out at 2 µg/mL (≈ 2.16 µM); with Yarrowia lipolytica, 16 µg/mL (≈ 17.3 µM); against Fusarium oxysporum, 16 µg/mL (≈ 17.3 µM); in the assay on Cryptococcus neoformans it was 16 µg/mL (≈ 17.3 µM); against Benjaminiella poitrasii, 16 µg/mL (≈ 17.3 µM).

For `OC(Cn1cncn1)(Cn1cncn1)c1ccc(F)cc1F` [FLUCONAZOLE], the IC50 with Candida albicans is 4 µg/mL (≈ 13.1 µM); in the assay on Yarrowia lipolytica, 32 µg/mL (≈ 104 µM); in the assay with Fusarium oxysporum, 4 µg/mL (≈ 13.1 µM); with Cryptococcus neoformans, 16 µg/mL (≈ 52.2 µM); in the assay with Benjaminiella poitrasii, 16 µg/mL (≈ 52.2 µM). Moreover, the MIC amounted to 32 µg/mL (≈ 104 µM) against Candida albicans; 64 µg/mL (≈ 209 µM) in the assay with Yarrowia lipolytica; 8 µg/mL (≈ 26.1 µM) against Fusarium oxysporum; 32 µg/mL (≈ 104 µM) in the assay with Cryptococcus neoformans; 32 µg/mL (≈ 104 µM) with Benjaminiella poitrasii.

As to `C#CCNC(=O)CC[C@@H](C)[C@H]1CC[C@H]2[C@@H]3CC[C@@H]4C[C@H](O)CC[C@]4(C)[C@H]3C[C@H](O)[C@]12C`, the IC50 in the assay with Candida albicans is 64 µg/mL (≈ 149 µM); in the assay with Escherichia coli, over 128 µg/mL; in the assay on Yarrowia lipolytica, over 128 µg/mL; with Staphylococcus aureus it was 128 µg/mL (≈ 298 µM); with Fusarium oxysporum, 64 µg/mL (≈ 149 µM); with Cryptococcus neoformans, 128 µg/mL (≈ 298 µM). The midpoint of inhibition in the assay with Benjaminiella poitrasii, the IC50, lay at 128 µg/mL (≈ 298 µM). The MIC with Candida albicans, in the assay on Escherichia coli, against Yarrowia lipolytica, in the assay with Staphylococcus aureus, against Fusarium oxysporum and in the assay on Cryptococcus neoformans was over 128 µg/mL throughout. The compound further returned an MIC against Benjaminiella poitrasii of over 128 µg/mL.

Take `C#CCOC(=O)CC[C@@H](C)[C@H]1CC[C@H]2[C@@H]3CC[C@@H]4C[C@H](O)CC[C@]4(C)[C@H]3C[C@H](O)[C@]12C`: the IC50 is 32 µg/mL (≈ 74.3 µM) in the assay on Candida albicans; 128 µg/mL (≈ 297 µM) in the assay with Escherichia coli; 128 µg/mL (≈ 297 µM) with Yarrowia lipolytica; 128 µg/mL (≈ 297 µM) in the assay on Staphylococcus aureus; 64 µg/mL (≈ 149 µM) in the assay with Fusarium oxysporum; 64 µg/mL (≈ 149 µM) with Cryptococcus neoformans. In the assay with Benjaminiella poitrasii, this compound displayed an IC50 of 128 µg/mL (≈ 297 µM). Further, the MIC in the assay on Candida albicans is 128 µg/mL (≈ 297 µM); with Escherichia coli, over 128 µg/mL; in the assay on Yarrowia lipolytica, over 128 µg/mL; against Staphylococcus aureus it was over 128 µg/mL; in the assay on Fusarium oxysporum, over 128 µg/mL; in the assay with Cryptococcus neoformans, over 128 µg/mL. The same compound displayed an MIC against Benjaminiella poitrasii of over 128 µg/mL.

`C#CCNC(=O)CC[C@@H](C)[C@H]1CC[C@H]2[C@@H]3[C@H](O)C[C@@H]4C[C@H](O)CC[C@]4(C)[C@H]3C[C@H](O)[C@]12C`: the IC50 with Candida albicans is over 128 µg/mL; with Escherichia coli, 128 µg/mL (≈ 287 µM); in the assay on Yarrowia lipolytica it was 64 µg/mL (≈ 144 µM); with Staphylococcus aureus, 64 µg/mL (≈ 144 µM); with Fusarium oxysporum, 128 µg/mL (≈ 287 µM); in the assay on Cryptococcus neoformans, over 128 µg/mL. Moreover, in the assay on Benjaminiella poitrasii, the IC50 was over 128 µg/mL. In addition, the MIC against Candida albicans, against Escherichia coli, in the assay with Yarrowia lipolytica, in the assay with Staphylococcus aureus, in the assay with Fusarium oxysporum and against Cryptococcus neoformans was over 128 µg/mL in each case. The compound further displayed an MIC in the assay with Benjaminiella poitrasii of over 128 µg/mL.

For `COc1ccc(N2C(=O)C(N=[N+]=[N-])C2c2ccccc2)cc1` (racemic), the IC50 was 64 µg/mL (≈ 217 µM) with Candida albicans; 64 µg/mL (≈ 217 µM) with Escherichia coli; 128 µg/mL (≈ 435 µM) with Yarrowia lipolytica; over 128 µg/mL in the assay with Staphylococcus aureus; 64 µg/mL (≈ 217 µM) in the assay with Fusarium oxysporum; over 128 µg/mL in the assay on Cryptococcus neoformans. In the assay on Benjaminiella poitrasii, the IC50 is over 128 µg/mL. Besides, the MIC against Candida albicans, in the assay with Escherichia coli, in the assay with Yarrowia lipolytica, against Staphylococcus aureus, against Fusarium oxysporum and in the assay on Cryptococcus neoformans was over 128 µg/mL in each case. Besides, in the assay with Benjaminiella poitrasii, the MIC was over 128 µg/mL.

With `C#CCOC(=O)CC[C@@H](C)[C@H]1CC[C@H]2[C@@H]3[C@H](O)C[C@@H]4C[C@H](O)CC[C@]4(C)[C@H]3C[C@H](O)[C@]12C`, the half-maximal inhibitory concentration (IC50) is 128 µg/mL (≈ 287 µM) with Candida albicans; 128 µg/mL (≈ 287 µM) with Escherichia coli; 64 µg/mL (≈ 143 µM) in the assay on Yarrowia lipolytica; 128 µg/mL (≈ 287 µM) in the assay on Staphylococcus aureus; 128 µg/mL (≈ 287 µM) in the assay with Fusarium oxysporum; over 128 µg/mL in the assay on Cryptococcus neoformans. The compound also came in with an IC50 in the assay with Benjaminiella poitrasii of over 128 µg/mL. Besides, the MIC against Candida albicans, in the assay on Escherichia coli, in the assay on Yarrowia lipolytica, in the assay with Staphylococcus aureus, against Fusarium oxysporum and in the assay with Cryptococcus neoformans was over 128 µg/mL each time. For the same compound, in the assay on Benjaminiella poitrasii, the MIC was over 128 µg/mL.

Turning to `CC1(C)S[C@@H]2[C@H](NC(=O)[C@H](N)c3ccccc3)C(=O)N2[C@H]1C(=O)O` [AMPICILLIN], the IC50 in the assay on Escherichia coli is 1 µg/mL (≈ 2.86 µM); in the assay with Staphylococcus aureus, 4 µg/mL (≈ 11.4 µM).

In the assay with Escherichia coli, `CN(C)[C@@H]1C(O)=C(C(N)=O)C(=O)[C@@]2(O)C(O)=C3C(=O)c4c(O)cccc4[C@@](C)(O)[C@H]3C[C@@H]12` [TETRACYCLINE] gave an IC50 of 4 µg/mL (≈ 9 µM) and an MIC of 8 µg/mL (≈ 18 µM). For the same compound, in the assay with Staphylococcus aureus, the IC50 worked out at 8 µg/mL (≈ 18 µM) and the lowest concentration to inhibit growth (MIC) was 16 µg/mL (≈ 36 µM).
